According to ChEMBL document CHEMBL1126595, “Studies directed toward the design of orally active renin inhibitors. 2. Development of the efficacious, bioavailable renin inhibitor (2S)-2-benzyl-3- [[(1-methylpiperazin-4-yl)sulfonyl]propionyl]-3-thiazol-4-yl-L-alanine amide of (2S,3R,4S)-2-amino-1-cyclohexyl-3,4-dihydroxy-6-methylheptane …” (J Med Chem, 1993):
In brackets after ≈: the same amount, converted by molar mass.

Columns and labels:
[1] = Bioavailability in the systemic circulation after 10 minutes was determined after intraduodenal dose of 10 mg/kg in rat by renin inhibition assay; format: ADME, organism-based; details: plasma (systemic circulation), read-out: Plasma level
In short: (§1)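 Screening model in anesthetized rats given 10 mg/kg intraduodenally. Formulation was ethanol stock with 110 mol % HCl, diluted with aqueous hydroxypropyl methylcellulose to 25% ethanol. Systemic and portal blood drawn at 10 and 30 min in the same animals. Drug level (ng/mL) measured by HPLC or renin inhibition assay. Mean ± SEM, n = 3 unless noted.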

[2] = Bioavailability in the systemic circulation after 30 minutes was determined after intraduodenal dose of 10 mg/kg in rat by renin inhibition assay; format: ADME, organism-based; details: plasma (systemic circulation), read-out: Plasma level; in short: as §1
Renin = target: T1, Renin (Homo sapiens, UniProt P00797); experiment: Inhibitory concentration against human plasma renin at pH 7.4; format: cell-free
T1 sequence (P00797 whole entry): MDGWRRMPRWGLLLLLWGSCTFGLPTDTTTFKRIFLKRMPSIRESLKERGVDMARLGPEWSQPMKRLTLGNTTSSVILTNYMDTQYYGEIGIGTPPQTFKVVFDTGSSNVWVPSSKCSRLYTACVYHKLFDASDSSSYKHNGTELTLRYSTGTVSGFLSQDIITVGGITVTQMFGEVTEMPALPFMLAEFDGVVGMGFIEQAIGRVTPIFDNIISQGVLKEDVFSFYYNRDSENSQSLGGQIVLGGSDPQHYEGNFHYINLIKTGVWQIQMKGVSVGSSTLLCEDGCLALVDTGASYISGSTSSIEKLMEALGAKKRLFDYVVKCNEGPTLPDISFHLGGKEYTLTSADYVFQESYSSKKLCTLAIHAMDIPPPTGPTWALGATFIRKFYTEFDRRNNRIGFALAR

[3] = Bioavailability in the portal circulation after 30 minutes was determined after intraduodenal dose of 10 mg/kg in rat by renin inhibition assay; format: ADME, organism-based; details: plasma (portal circulation), read-out: Plasma level; in short: as §1
[4] = Partition coefficient in the octanol/water phase at pH 7.4; format: physicochemical
In short: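 log P measured by octanol/water partition at pH 7.4.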

[5] = Bioavailability in the portal circulation after 10 minutes was determined after intraduodenal dose of 10 mg/kg in rat by renin inhibition assay; format: ADME, organism-based; details: plasma (portal circulation), read-out: Plasma level; in short: as §1
[6] = Solubility at pH 7.4; format: physicochemical; details: buffer
[7] = Bioavailability in the portal circulation after 10 minutes was determined after intraduodenal dose of 10 mg/kg in rat by HPLC method; format: ADME, organism-based; details: plasma (portal circulation), read-out: Plasma level; in short: as §1
[8] = Bioavailability in the systemic circulation after 30 minutes was determined after intraduodenal dose of 10 mg/kg in rat by HPLC method; format: ADME, organism-based; details: plasma (systemic circulation), read-out: Plasma level; in short: as §1
[9] = Bioavailability in the systemic circulation after 10 minutes was determined after intraduodenal dose of 10 mg/kg in rat by HPLC method; format: ADME, organism-based; details: plasma (systemic circulation), read-out: Plasma level; in short: as §1
[10] = Bioavailability in the portal circulation after 30 minutes was determined after intraduodenal dose of 10 mg/kg in rat by HPLC method; format: ADME, organism-based; details: plasma (portal circulation), read-out: Plasma level; in short: as §1
[11] = Peak concentration was determined in systemic circulation after intraduodenal dose of 10 mg/kg in ferret; format: ADME, organism-based, Mustela putorius furo; set-up: dose 10 mg/kg, route intraduodenal; details: in vivo, read-out: Activity
In short: (§2)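 Intraduodenal 10 mg/kg to anesthetized rats or ferrets. Compound dissolved in ethanol with 110 mol % HCl, then diluted in aqueous hydroxypropyl methylcellulose to 25% ethanol (10 mg/mL). Plasma sampled id rat 15, 30, 60, 120 min; id ferret 5, 15, 30, 60, 120, 180 min. Drug measured by renin inhibition assay or HPLC. AUC in ng h/mL. Bioavailability is relative to iv 1.0 mg/kg (rat) or 0.3 mg/kg (ferret).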

[12] = Bioavailability in ferret (dose 10 mg/kg i.d.); format: ADME, organism-based, Mustela putorius furo; details: in vivo; in short: as §2
[13] = Integrated area under the plasma drug level-time curve was determined in systemic circulation after intraduodenal dose of 10 mg/kg in rat; format: ADME, organism-based; set-up: dose 10 mg/kg, route intraduodenal; in short: as §2
[14] = Bioavailability in rat (dose 10 mg/kg i.d.); format: ADME, organism-based; details: in vivo; in short: as §2
[15] = Integrated area under the plasma drug level-time curve was determined in systemic circulation after intraduodenal dose of 10 mg/kg in ferret; format: ADME, organism-based, Mustela putorius furo; set-up: dose 10 mg/kg, route intraduodenal; in short: as §2
[16] = Peak concentration was determined in systemic circulation after intraduodenal dose of 10 mg/kg in rat; format: ADME, organism-based; set-up: dose 10 mg/kg, route intraduodenal; details: in vivo, read-out: Activity; in short: as §2

Compound | concentration at 0.5 h [2] [ng/mL] | IC50 (Renin) [nM] | logD [4] | solubility [6] [µg/mL] | concentration at 10 min [7] [ng/mL] | concentration at 0.5 h [8] [ng/mL] | concentration at 10 min [9] [ng/mL] | concentration at 0.5 h [10] [ng/mL] | also measured
CC(C)C[C@H](O)[C@H](O)[C@H](CC1CCCCC1)NC(=O)[C@H](Cc1cscn1)NC(=O)[C@@H](CC(=O)N(C)CCN(C)C)Cc1ccccc1 | 450 | 9.4 | 3.11 | – | – | – | – | – | concentration at 10 min [1]: 600 ng/mL; concentration at 0.5 h [3]: 780 ng/mL; concentration at 10 min [5]: 1600 ng/mL
CC(C)C[C@H](O)[C@H](O)[C@H](CC1CCCCC1)NC(=O)[C@H](Cc1cscn1)NC(=O)[C@H](Cc1ccccc1)CS(=O)(=O)N(C)CCc1ccccn1 | – | 1.8 | > 4.5 | – | – | – | – | – | –
CC(C)C[C@H](O)[C@H](O)[C@H](CC1CCCCC1)NC(=O)[C@H](Cc1cscn1)NC(=O)[C@@H](CC(=O)N(C)CCc1c[nH]c2ccccc12)Cc1ccccc1 | – | 33 | – | – | – | – | – | – | –
COCCOCOCCN(C)C(=O)C[C@@H](Cc1ccccc1)C(=O)N[C@@H](Cc1cscn1)C(=O)N[C@@H](CC1CCCCC1)[C@@H](O)[C@@H](O)CC(C)C | 570 | 1.6 | > 4.6 | 180 (≈ 246 µM) | – | – | – | – | concentration at 10 min [1]: 300 ng/mL; concentration at 0.5 h [3]: 3100 ng/mL; concentration at 10 min [5]: 3100 ng/mL
COCCN(C)C(=O)C[C@@H](Cc1ccccc1)C(=O)N[C@@H](Cc1cscn1)C(=O)N[C@@H](CC1CCCCC1)[C@@H](O)[C@@H](O)CC(C)C | – | 4.1 | – | – | 930 | 33 | 33 | 600 | –
COCCOCOCCN(C)C(=O)C[C@@H](Cc1ccccc1)C(=O)N[C@@H](Cc1c[nH]cn1)C(=O)N[C@@H](CC1CCCCC1)[C@@H](O)[C@@H](O)CC(C)C | – | 0.8 | – | 180 (≈ 251 µM) | 1900 | 50 | 68 | 370 | –
CC(C)C[C@H](O)[C@H](O)[C@H](CC1CCCCC1)NC(=O)[C@H](Cn1cccn1)NC(=O)[C@@H](CC(=O)N(C)CCc1ccccn1)Cc1ccccc1 | – | 1.6 | > 4.2 | 14 (≈ 20.3 µM) | 2200 | 300 | 220 | 4500 | Cmax [11]: 400 ng/mL; bioavailability [12]: 35%; AUC [13]: 760 ng·h/mL; bioavailability [14]: 20%; AUC [15]: 870 ng·h/mL; Cmax [16]: 460 ng/mL
CC(C)C[C@H](O)[C@H](O)[C@H](CC1CCCCC1)NC(=O)[C@H](Cc1cscn1)NC(=O)[C@@H](CC(=O)N(C)CCn1ccnc1)Cc1ccccc1 | – | 1.3 | 4.01 | 120 (≈ 173 µM) | 400 | 190 | 57 | 810 | –
CC(C)C[C@H](O)[C@H](O)[C@H](CC1CCCCC1)NC(=O)[C@H](Cc1cscn1)NC(=O)[C@@H](CC(=O)NCCc1ccccn1)Cc1ccccc1 | – | 37 | – | – | – | – | – | – | –
CC(C)C[C@H](O)[C@H](O)[C@H](CC1CCCCC1)NC(=O)[C@H](Cc1cscn1)NC(=O)[C@H](Cc1ccccc1)CS(=O)(=O)C(C)(C)C | 29 | – | > 4.2 | – | – | – | – | – | concentration at 10 min [1]: 22 ng/mL; concentration at 0.5 h [3]: 500 ng/mL; concentration at 10 min [5]: 830 ng/mL
CC(C)C[C@H](O)[C@H](O)[C@H](CC1CCCCC1)NC(=O)[C@H](Cc1cscn1)NC(=O)[C@@H](CC(=O)N(C)CCN1CCOCC1)Cc1ccccc1 | 570 | 4.1 | 4.15 | – | – | – | – | – | Cmax [11]: 860 ng/mL; bioavailability [12]: 85%; AUC [15]: 1200 ng·h/mL
CC(C)C[C@H](O)[C@H](O)[C@H](CC1CCCCC1)NC(=O)[C@H](Cc1cscn1)NC(=O)[C@@H](CC(=O)N(C)CCc1ccncc1)Cc1ccccc1 | – | 3 | > 4.2 | 12 (≈ 17 µM) | – | 190 | – | – | –
CC(C)C[C@H](O)[C@H](O)[C@H](CC1CCCCC1)NC(=O)[C@H](Cc1cscn1)NC(=O)[C@@H](CC(=O)N(C)CCN1CCN(C)CC1)Cc1ccccc1 | 74 | 8.5 | 3.58 | – | – | – | – | – | concentration at 10 min [1]: 80 ng/mL; concentration at 0.5 h [3]: 590 ng/mL; concentration at 10 min [5]: 580 ng/mL
CC(C)C[C@H](O)[C@H](O)[C@H](CC1CCCCC1)NC(=O)[C@H](Cc1cscn1)NC(=O)[C@H](Cc1ccccc1)CS(=O)(=O)C1CN(C)C1 | – | 3.9 | 3.89 | – | 1800 | 550 | 510 | 1900 | Cmax [11]: 790 ng/mL; bioavailability [12]: 80%; AUC [13]: 1300 ng·h/mL; bioavailability [14]: 80%; AUC [15]: 2000 ng·h/mL; Cmax [16]: 850 ng/mL
CC(C)C[C@H](O)[C@H](O)[C@H](CC1CCCCC1)NC(=O)[C@H](Cc1cscn1)NC(=O)[C@@H](CC(=O)N(C)CCn1cccn1)Cc1ccccc1 | – | 0.72 | > 4.2 | 44 (≈ 63.3 µM) | 1900 | 230 | 140 | 2300 | –
CC(C)C[C@H](O)[C@H](O)[C@H](CC1CCCCC1)NC(=O)[C@H](Cn1ccnc1)NC(=O)[C@@H](CC(=O)N(C)CCc1ccccn1)Cc1ccccc1 | – | 14 | – | – | – | – | – | – | –
